Key:
Plasmodium falciparum [1] = assay: Antimalarial activity against Plasmodium falciparum Dd2 after 72 hrs by SYBR Green-based parasite proliferation assay; type: functional; conditions: Dd2, 72 h
Method in brief: (§1)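 Parasites grown in human O+ erythrocytes in RPMI 1640 with hypoxanthine, HEPES, Albumax and 5% human serum, under 3% CO2/1% O2/96% N2 at 37 °C. Cultures were exposed to serial dilutions of compound for 72 h. Parasite DNA growth was read by SYBR Green fluorescence. EC50 was derived from quadruplicate runs, with bromophycolide A as positive control.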

Cruzipain = Cruzipain (Trypanosoma cruzi, UniProt P25779); assay: Inhibition of Trypanosoma cruzi cruzain using Z-Phe-Arg-AMC as substrate by spectrofluorimetry
Method in brief: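 Substrate Z-Phe-Arg-AMC; activity tracked 5 min with stirring in phosphate buffer pH 6.3 with DTT at 37 °C, in cuvettes (ex 380/em 460 nm). Controls: no inhibitor, and E-64. Run in triplicate. IC50 from rates at five inhibitor concentrations by nonlinear regression.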

Procathepsin L = Procathepsin L (Homo sapiens, UniProt P07711); assay: Inhibition of cathepsin L (unknown origin) using fluorometric Z-Phe-Arg-AMC as substrate by spectrofluorimetry
Method in brief: (§2)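 Enzyme activated 5 min with DTT in acetate buffer pH 5.5 at 37 °C, then incubated 5 min with sample. Z-Phe-Arg-AMC at 185 μM (catB) or 10 μM (catL), with stirring; fluorescence ex 355/em 460 nm. Controls: no inhibitor, and E-64. Run in triplicate. IC50 from rates at ≥7 inhibitor concentrations by nonlinear regression.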

Plasmodium falciparum [2] = assay: Antimalarial activity against Plasmodium falciparum W2 after 72 hrs by SYBR Green-based parasite proliferation assay; type: functional, organism-based; conditions: W2, 72 h; method in brief: as §1
Plasmodium falciparum [3] = assay: Antimalarial activity against Plasmodium falciparum 3D7 after 72 hrs by SYBR Green-based parasite proliferation assay; type: functional, organism-based; conditions: 3D7, 72 h; method in brief: as §1
Cathepsin B = Cathepsin B (Homo sapiens, UniProt P07858); assay: Inhibition of cathepsin B (unknown origin) using fluorometric Z-Phe-Arg-AMC as substrate by spectrofluorimetry; method in brief: as §2

Procathepsin L, sequence (P07711 whole entry): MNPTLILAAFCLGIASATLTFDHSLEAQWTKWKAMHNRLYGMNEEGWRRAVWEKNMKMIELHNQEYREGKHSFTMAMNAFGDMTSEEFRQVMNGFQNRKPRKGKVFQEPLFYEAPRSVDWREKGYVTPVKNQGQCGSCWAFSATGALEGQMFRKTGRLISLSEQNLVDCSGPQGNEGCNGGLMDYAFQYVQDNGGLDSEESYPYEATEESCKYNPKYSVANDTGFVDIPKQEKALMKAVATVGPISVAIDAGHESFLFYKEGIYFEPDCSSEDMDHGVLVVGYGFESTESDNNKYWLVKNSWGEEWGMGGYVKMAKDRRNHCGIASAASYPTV
Cruzipain, sequence (P25779 whole entry): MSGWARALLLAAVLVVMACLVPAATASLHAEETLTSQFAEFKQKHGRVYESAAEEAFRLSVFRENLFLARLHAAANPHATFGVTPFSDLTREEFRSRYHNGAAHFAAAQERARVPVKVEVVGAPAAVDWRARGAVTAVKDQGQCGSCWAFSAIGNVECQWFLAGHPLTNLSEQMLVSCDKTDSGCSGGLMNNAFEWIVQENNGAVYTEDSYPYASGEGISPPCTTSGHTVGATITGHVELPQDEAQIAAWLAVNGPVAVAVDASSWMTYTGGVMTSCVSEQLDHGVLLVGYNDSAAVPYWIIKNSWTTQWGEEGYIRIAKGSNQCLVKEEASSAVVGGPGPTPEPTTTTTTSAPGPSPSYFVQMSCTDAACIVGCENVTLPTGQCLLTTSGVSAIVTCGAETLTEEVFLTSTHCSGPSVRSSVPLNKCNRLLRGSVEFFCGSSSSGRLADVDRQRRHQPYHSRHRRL

Row | IC50 (Cruzipain) | IC50 (Procathepsin L) | IC50 (Cathepsin B) | SMILES | EC50 (Plasmodium falciparum [1]) | EC50 (Plasmodium falciparum [2]) | EC50 (Plasmodium falciparum [3])
1 | 21.6 µM | > 100 µM | – | CC1(C)CCc2cc(CCC(=O)c3c(O)cc4c(c3O)CCC(C)(C)O4)ccc2O1 | 11.7 µM | 6.7 µM | 14.4 µM
2 | 8.7 µM | > 100 µM | 8.5 µM | CC1(C)CCc2c(cc(O)c(C(=O)CCc3ccc4c(c3)CC3C(C)(C)CCCC3(C)O4)c2O)O1 (centres undefined) | 12.4 µM | 8.5 µM | 17.7 µM

The next lines start with the molecule.

Row | SMILES | IC50 (Cruzipain) | IC50 (Procathepsin L) | IC50 (Cathepsin B) | EC50 (Plasmodium falciparum [1]) | EC50 (Plasmodium falciparum [2]) | EC50 (Plasmodium falciparum [3])
3 | CC(C)=CCC/C(C)=C\Cc1c(O)cc(O)c(C(=O)CCc2ccc(O)cc2)c1O | 7.1 µM | 1 µM | > 100 µM | – | – | –
4 | CC(C)C[C@H](NC(=O)[C@H]1O[C@@H]1C(=O)O)C(=O)NCCCCN=C(N)N [E-64] | – | 0.03 µM | 0.04 µM | – | – | –
5 | CC(C)=CCc1cc(CCC(=O)c2c(O)cc3c(c2O)CCC(C)(C)O3)ccc1O | 12 µM | 3.3 µM | > 100 µM | – | – | –

Reference: ChEMBL document CHEMBL3352268, “Structures and bioactivities of dihydrochalcones from Metrodorea stipularis” (J Nat Prod, 2014)
